{"source": "paper PMC5990500", "about": "(Neurology and Therapy, 2017)", "key": {"[1]": {"type": "in vivo, human", "method_in_brief": "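Randomized, double-blind, placebo-controlled study in DSM-IV schizophrenia patients (18–55 y, clinically stable, on one antipsychotic). Plasma AUC0−∞, Cmax and tmax taken on day 1, and AUCtau,ss, Cmax,ss and tmax,ss at steady state (day 14). Dose proportionality was fitted by log-log linear regression.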"}, "[2]": {"tested_on": "patients with mild-to-moderate schizophrenia", "assay": "Safety and tolerability", "type": "in vivo, human", "method_in_brief": "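Patients were randomized 1:1:1:1 to oral test compound (25, 50 or 100 mg) or placebo once daily for 14 days, double-blind. Assessments were AEs, vital signs, 12-lead ECG, clinical laboratory tests, physical examination, CGI-I, PANSS, C-SSRS, Snellen visual acuity and Ishihara colour vision. End-of-treatment visit came 7–14 days after the last dose. All dosed patients were included, and results were summarized descriptively.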"}, "cGMP [3]": {"tested_on": "cGMP", "settings": "cited from earlier work"}, "cGMP [4]": {"tested_on": "cGMP", "settings": "healthy male volunteers, single oral dose; cited from earlier work"}, "[5]": {"settings": "healthy male volunteers, single oral dose; cited from earlier work"}, "healthy male volunteers": {"tested_on": "healthy male volunteers", "settings": "cited from earlier work"}, "memory performance": {"tested_on": "memory performance", "settings": "cited from earlier work"}, "rat hippocampal slices": {"tested_on": "rat hippocampal slices", "settings": "application to rat hippocampal slices; cited from earlier work"}, "[6]": {"tested_on": "patients with mild-to-moderate probable Alzheimer's disease", "settings": "cited from earlier work"}, "[7]": {"settings": "steady state vs single dose, 25 to 100 mg"}, "[8]": {"settings": "phase II placebo-controlled study"}}, "note": "Like-named read-outs stand apart in the source and are kept apart here.", "data": [{"molecule": "O=c1[nH]c(Cc2ccccn2)nc2c1cnn2C1CCOCC1", "note": "[BI 409306]", "values": [{"measurement": "dose proportionality of exposure", "setting": "[1]; 25- to 100-mg dose range", "result": "dose-proportional from 50 to 100 mg"}, {"measurement": "gCV% of exposure (inter-individual variability)", "setting": "[1]; CYP2C19 µM predicted phenotype", "result": 154, "unit": "%"}, {"measurement": "gCV% of exposure (inter-individual variability)", "setting": "[1]; CYP2C19 EM predicted phenotype", "result": 152, "unit": "%"}, {"measurement": "gCV% of exposure (inter-individual variability)", "setting": "[1]; CYP2C19 IM predicted phenotype", "result": 48.4, "unit": "%"}, {"measurement": "exposure by CYP2C19 predicted phenotype", "setting": "[1]; IM, EM, UM patients", "result": "highest in patients with the CYP2C19 IM predicted phenotype, followed by EM and UM patients"}, {"measurement": "half-life", "setting": "[1]; human, plasma, oral", "result": "1.1 to 1.85", "unit": "h"}, {"measurement": "gCV of AUC0−∞ (inter-individual variability), range over dose groups", "setting": "[1]; single dose", "result": "98.4% to 108%"}, {"measurement": "gCV of C max (inter-individual variability), range over dose groups", "setting": "[1]; single dose", "result": "73.3% to 106%"}, {"measurement": "time to reach C max", "setting": "[1]; single dose, across 25, 50, 100 mg", "result": "30 to 45", "unit": "min"}, {"measurement": "gCV of AUCtau,ss (inter-individual variability), range over dose groups", "setting": "[1]; steady state", "result": "86.8% to 112%"}, {"measurement": "gCV of C max,ss (inter-individual variability), range over dose groups", "setting": "[1]; steady state", "result": "74.4% to 90.9%"}, {"measurement": "accumulation ratio AUC, range over dose groups", "setting": "[1]; [7]", "result": "0.758–1.13"}, {"measurement": "accumulation ratio C max, range over dose groups", "setting": "[1]; [7]", "result": "0.768–1.40"}, {"measurement": "mean change from baseline in total PANSS score", "setting": "[2]; 25 mg qd, day 7", "result": "−0.1"}, {"measurement": "mean change from baseline in total PANSS score", "setting": "[2]; 25 mg qd, day 13", "result": 2.3}, {"measurement": "mild suicidal ideation after treatment initiation (C-SSRS score = 1), patients", "setting": "[2]; 50 mg qd", "result": "one patient"}, {"measurement": "mean change from baseline in total PANSS score", "setting": "[2]; 50 mg qd, day 7", "result": "−0.2"}, {"measurement": "mean change from baseline in total PANSS score", "setting": "[2]; 50 mg qd, day 13", "result": 0.0}, {"measurement": "mean change from baseline in total PANSS score", "setting": "[2]; 100 mg qd, day 7", "result": "−1.4"}, {"measurement": "mean change from baseline in total PANSS score", "setting": "[2]; 100 mg qd, day 13", "result": "−3.6"}, {"measurement": "effect on mean pupil diameter relative to placebo", "setting": "[2]; 25, 50, 100 mg qd", "result": "negligible effect"}, {"measurement": "CGI-I, overall disease status", "setting": "[2]; 25, 50, 100 mg qd 14 days", "result": "no change or minimal improvement"}, {"measurement": "changes in laboratory parameters, vital signs, or ECGs", "setting": "[2]; 25, 50, 100 mg qd 14 days", "result": "No clinically relevant or dose-related changes"}, {"measurement": "deaths, serious AEs, discontinuation due to AEs", "setting": "[2]; 25, 50, 100 mg qd 14 days", "result": "no deaths, serious AEs or discontinuation due to AEs"}, {"measurement": "intensity of AEs", "setting": "[2]; 25, 50, 100 mg qd 14 days", "result": "mild"}, {"measurement": "tolerability", "setting": "[2]; 25, 50, 100 mg qd 14 days", "result": "well tolerated"}, {"measurement": "color discrimination (Ishihara plates)", "setting": "[2]; all treatment groups", "result": "normal at maximum time points in all the patients"}, {"measurement": "cGMP in rat cerebrospinal fluid (CSF) and prefrontal cortex", "setting": "cGMP [3]", "result": "dose-dependent increase"}, {"measurement": "cGMP in the CSF", "setting": "cGMP [4]", "result": "dose- and concentration-dependent increase"}, {"measurement": "maximum concentration in CSF as % of the maximum plasma concentration", "setting": "[5]", "result": 28.31, "unit": "%"}, {"measurement": "frequency of eye disorders", "setting": "healthy male volunteers; healthy male Chinese and Japanese subjects receiving BI 409306", "result": 29.8, "unit": "%"}, {"measurement": "time to resolution of visual AEs / eye disorders", "setting": "healthy male volunteers; healthy male volunteers", "result": "1 to 2", "unit": "h"}, {"measurement": "memory performance", "setting": "memory performance", "result": "improved memory performance"}, {"measurement": "effect on long-term potentiation (LTP)", "setting": "rat hippocampal slices", "result": "significant enhancement of long-term potentiation"}]}, {"molecule": "C[C@@H]1CN(Cc2ncccn2)C[C@H]1c1nc2c(cnn2C2CCOCC2)c(=O)[nH]1", "note": "[PF-04447943]", "values": [{"measurement": "efficacy vs placebo in cognition, behavior, clinician-rated global change", "setting": "[6]; 12-week treatment", "result": "not more effective than placebo"}, {"measurement": "estimated median exposure relative to the IC50", "setting": "[6]; [8]", "result": "remained above the IC50 for the entire dosing duration"}, {"measurement": "maximal concentrations relative to the IC50", "setting": "[6]; [8]", "result": "approximately five times the IC50"}]}]}
